# The array DNA melting data of Ke et al. (doi:10.1101/2024.01.08.574731)
# Columns and labels:
# [1] = folding enthalpy; higher = less favourable; fluorescence melt of hairpins on a sequencing array, two-state fit; conditions: sodium 0.088 M
# Method in brief: (§1)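 Library hairpins on a sequenced MiSeq flow cell carried annealed Cy3 and quencher oligos, and their Cy3 fluorescence was imaged in 50 mM Na-HEPES pH 8.0 with 25 mM NaCl, in 2.5 °C steps up to 60 °C. Signals were normalised to Cy3 before quenching and to control constructs. Melting temperature and folding enthalpy were obtained from bootstrapped two-state fits, combined by inverse-variance weighting across four replicates, and the fitted temperatures were then raised by 9.35 °C to match UV melts.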
# [2] = melting temperature; fluorescence melt of hairpins on a sequencing array, two-state fit, raised by 9.35 °C to match UV melts; conditions: sodium 0.088 M
# Method in brief: as §1
Sequence,folding enthalpy [1],Tm [2]
GAACGACGAAAGTCTTC (((.(((....)))))),-15.3 kcal/mol,34.8 °C
GAACGCCGAAAGGCATTC (((.(((....))).))),-17.8 kcal/mol,43.3 °C
GAACGCCGAAAGGCTTTC (((.(((....))).))),-17.9 kcal/mol,44.2 °C
GAACGCGAAAGCGGGTTC ((((((....)))..))),-11.9 kcal/mol,47.1 °C
GAACGCGAAAGCGTATTC ((((((....)))..))),-7.69 kcal/mol,35.8 °C
GAACGCGAAAGCGTCTTC ((((((....)))..))),-21.6 kcal/mol,62.6 °C
GAACGCGAAAGCGTTTC ((((((....))).))),-10.7 kcal/mol,57.7 °C
GAACGGCCGAAAGGCTTC (((..(((....)))))),-7.62 kcal/mol,21.1 °C
GAACGGGGAAACCCGTTC (((((((....))))))),-34.2 kcal/mol,67.9 °C
GAACGTGAAAACGTTC ((((((....)))))),-34 kcal/mol,58.1 °C
GAACGTGGAAACACGCTC ((.((((....)))).)),-18.2 kcal/mol,44 °C
GAACGTGGAAACACGTTC (((((((....))))))),-31.6 kcal/mol,66.3 °C
GAACTCGGAAACAAGTTC (((((.(....).))))),-22.7 kcal/mol,34 °C
GAACTCGGAAACGAATTC (((.(((....))).))),-27.5 kcal/mol,31.7 °C
GAACTGCGAAAGCACTTC (((.(((....))).))),-10.9 kcal/mol,28.4 °C
GAACTGGGAAACTAGTTC (((((.(....).))))),-37.9 kcal/mol,42.4 °C
GAACTTGAAAAAGTTC ((((((....)))))),-28.8 kcal/mol,49.7 °C
GAAGAACGAAAGTTGTTC (((.(((....))).))),-32.7 kcal/mol,41.4 °C
GAAGACACGAAAGTGTTC (((..(((....)))))),-10.1 kcal/mol,31.9 °C

Sequence,folding enthalpy [1],Tm [2]
GAAGACCGAAAGGTATTC (((.(((....))).))),-32.5 kcal/mol,50.8 °C
GAAGACCGAAAGGTTTC (((.(((....)))))),-13.9 kcal/mol,37 °C
GAAGACGAAAGTCTTC ((((((....)))))),-37.7 kcal/mol,64.5 °C
GAAGAGCGAAAGCTGTTC (((.(((....))).))),-24.9 kcal/mol,49.2 °C
GAAGAGCGAAAGCTTTC (((.(((....)))))),-12.2 kcal/mol,31.1 °C
GAAGAGGGAAACTTCTTC (((((.(....).))))),-30.1 kcal/mol,41 °C
GAAGATGGAAACATCTCC (.(((((....))))).),-16.3 kcal/mol,33.4 °C
GAAGATGGAAACATCTTC (((((((....))))))),-48.6 kcal/mol,53.5 °C
GAAGCACGAAAGTGTTTC (((.(((....))).))),-35.2 kcal/mol,51.1 °C
GAAGCAGGAAACTGTTTC (((.(((....))).))),-26.7 kcal/mol,38.8 °C
GAAGCCCGAAAGGGTTTC (((.(((....))).))),-34.4 kcal/mol,56.2 °C
GAAGCCGAAAGGCGGTTC ((((((....)))..))),-9.79 kcal/mol,47.1 °C
GAAGCCGAAAGGCGTTTC ((((((....)))..))),-8.82 kcal/mol,44.7 °C
GAAGCCGAAAGGCTGTTC ((((((....)))..))),-10.4 kcal/mol,47.4 °C
GAAGCCGCGAAAGCGTTC (((..(((....)))))),-11 kcal/mol,26.3 °C
GAAGCCGGAAACGGCTCC (.(((((....))))).),-9.15 kcal/mol,46.8 °C
GAAGCGGAAACGCTTC ((((((....)))))),-33.6 kcal/mol,67.6 °C
GAAGCTGAAAAGCTTC ((((((....)))))),-31.2 kcal/mol,58.3 °C
GAAGCTGGAAACAGTTTC (((.(((....))).))),-27.1 kcal/mol,41.6 °C
